According to ChEMBL document CHEMBL1124054, “Synthesis and biological activity of ketomethylene-containing nonapeptide analogues of snake venom angiotensin converting enzyme inhibitors” (J Med Chem, 1988):
Starred links: 1 amine or outer side, 2 acyl side, 3 side chain; linkers in the order of their positions; H or OH if unused. Non-standard residues stand in square brackets, D forms with d. Residues, ends and D or L forms follow the SMILES beside them. *: point of attachment. X2 = O=C(CCC(=O)[*:2])[C@H](Cc1ccccc1)N[*:1]; X1 = O=C(CCC(=O)[*:2])[C@@H]1CCCN1[*:1]; X3 = O=C1CCN([*:1])[C@H]1C(=O)[*:2]; Cyclobutanecarbonyl = O=C(C1CCC1)*; Nle = CCCC[C@H](N)C(=O)O

Key:
[1] = target: Angiotensin-converting enzyme (Oryctolagus cuniculus) (UniProt P12822); assay: Inhibition of Angiotensin I converting enzyme from rabbit lung; conditions: read-out: I50
[2] = Time required for 100% degradation by trypsin; type: ADME
Rattus norvegicus [3] = organism: Rattus norvegicus; assay: Time required for 100% degradation in rat intestinal homogenate; type: ADME
Outline: (§1)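 Rat small intestine was taken immediately after sacrifice and minced in Krebs Ringer (10 mL/g). Peptide (0.2–0.5 μmol) mixed with homogenate (1.0 mL per μmol), shaken at 37 °C. Degradation followed by TLC.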

Rattus norvegicus [4] = organism: Rattus norvegicus; assay: Time required for 100% degradation in rat stomach homogenate; type: ADME
Outline: (§2)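 Peptide, partially neutralized with 0.1 N HCl, incubated at 37 °C with 150 mg rat stomach homogenate. Breakdown monitored by TLC.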

chymotrypsin = assay: Time required for 50% degradation by chymotrypsin; type: ADME; conditions: read-out: Time (converted)
Outline: (§3)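 Peptide (0.5–1.0 μmol) in 0.1 M Tris, pH 7.8, stirred at room temperature with chymotrypsin (37 units dissolved in 50 mL cold 0.001 N HCl; 0.050 mL per μmol peptide). Degradation followed over time by TLC.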

trypsin = assay: Time required for 50% degradation by trypsin; type: ADME; conditions: read-out: Time
[5] = Time required for 50% degradation in rat intestinal homogenate; type: ADME; conditions: read-out: Time (converted)
Outline: as §1

[6] = Time required for 50% degradation in rat stomach homogenate; type: ADME; conditions: read-out: Time (converted)
Outline: as §2

[7] = Time required for degradation by pepsin (none); type: ADME
Rattus norvegicus [8] = assay: Inhibition of angiotensin I induced blood pressure in normotensive anesthetized rats at 10 ug/kg (i.v.) for 10 min; type: functional
Outline: (§4)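 Male Sprague-Dawley normotensive rats (290-540 g), pentobarbital-anesthetized (50 mg/kg ip), intubated. Jugular vein cannulated for iv dosing and carotid artery for blood pressure. Control pressor response to angiotensin I (175 ng/kg iv) taken after vehicle (1 mL/kg). Compound given iv in distilled water or 5% sodium bicarbonate. Angiotensin I challenge repeated at 1.5 to 75 min, rise in pressure compared with control.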

Rattus norvegicus [9] = assay: Inhibition of angiotensin I induced blood pressure in normotensive anesthetized rats at 10 ug/kg (i.v.) for 1.5 min; type: functional
Outline: as §4

Rattus norvegicus [10] = assay: Inhibition of angiotensin I induced blood pressure in normotensive anesthetized rats at 10 ug/kg (i.v.) for 30 min; type: functional
Outline: as §4

Rattus norvegicus [11] = assay: Inhibition of angiotensin I induced blood pressure in normotensive anesthetized rats at 10 ug/kg (i.v.) for 5 min; type: functional
Outline: as §4

Rattus norvegicus [12] = assay: Inhibition of angiotensin I induced blood pressure in normotensive anesthetized rats at 10 ug/kg (i.v.) for 60 min; type: functional
Outline: as §4

Rattus norvegicus [13] = assay: Inhibition of angiotensin I induced blood pressure in normotensive anesthetized rats at 1 ug/kg (i.v.) for 1.5 min; type: functional
Outline: as §4

Rattus norvegicus [14] = assay: Inhibition of angiotensin I induced blood pressure in normotensive anesthetized rats at 1 ug/kg (i.v.) for 10 min; type: functional
Outline: as §4

Rattus norvegicus [15] = assay: Inhibition of angiotensin I induced blood pressure in normotensive anesthetized rats at 1 ug/kg (i.v.) for 30 min; type: functional
Outline: as §4

Rattus norvegicus [16] = assay: Inhibition of angiotensin I induced blood pressure in normotensive anesthetized rats at 1 ug/kg (i.v.) for 5 min; type: functional
Outline: as §4

Rattus norvegicus [17] = assay: Inhibition of angiotensin I induced blood pressure in normotensive anesthetized rats at 1 ug/kg (i.v.) for 60 min; type: functional
Outline: as §4

Rattus norvegicus [18] = assay: Inhibition of angiotensin I induced blood pressure in normotensive anesthetized rats at 30 ug/kg (i.v.) for 1.5 min; type: functional
Outline: as §4

Rattus norvegicus [19] = assay: Inhibition of angiotensin I induced blood pressure in normotensive anesthetized rats at 30 ug/kg (i.v.) for 10 min; type: functional
Outline: as §4

Rattus norvegicus [20] = assay: Inhibition of angiotensin I induced blood pressure in normotensive anesthetized rats at 30 ug/kg (i.v.) for 30 min; type: functional
Outline: as §4

Rattus norvegicus [21] = assay: Inhibition of angiotensin I induced blood pressure in normotensive anesthetized rats at 30 ug/kg (i.v.) for 5 min; type: functional
Outline: as §4

Rattus norvegicus [22] = assay: Inhibition of angiotensin I induced blood pressure in normotensive anesthetized rats at 30 ug/kg (i.v.) for 60 min; type: functional
Outline: as §4

Rattus norvegicus [23] = assay: Inhibition of angiotensin I induced blood pressure in normotensive anesthetized rats at 30 ug/kg (i.v.) for 75 min; type: functional
Outline: as §4

pepsin = assay: Time required for 50% degradation by pepsin; type: ADME; conditions: read-out: Time (converted)
[24] = Time required for degradation by chymotrypsin (none); type: ADME
Outline: as §3

[25] = Time required for degradation by trypsin (none); type: ADME
Rattus norvegicus [26] = assay: Inhibition of angiotensin I induced blood pressure in normotensive anesthetized rats at 10 ug/kg (i.v.) for 75 min; type: functional; conditions: in the assay text read “30 ug/kg” for “10 ug/kg”
Outline: as §4

[27] = target: T1, Angiotensin-converting enzyme (Rattus norvegicus, UniProt P47820); assay: Inhibition of Angiotensin I converting enzyme in normotensive rat; type: functional; conditions: read-out: I50 (converted)
T1 sequence (P47820 whole entry): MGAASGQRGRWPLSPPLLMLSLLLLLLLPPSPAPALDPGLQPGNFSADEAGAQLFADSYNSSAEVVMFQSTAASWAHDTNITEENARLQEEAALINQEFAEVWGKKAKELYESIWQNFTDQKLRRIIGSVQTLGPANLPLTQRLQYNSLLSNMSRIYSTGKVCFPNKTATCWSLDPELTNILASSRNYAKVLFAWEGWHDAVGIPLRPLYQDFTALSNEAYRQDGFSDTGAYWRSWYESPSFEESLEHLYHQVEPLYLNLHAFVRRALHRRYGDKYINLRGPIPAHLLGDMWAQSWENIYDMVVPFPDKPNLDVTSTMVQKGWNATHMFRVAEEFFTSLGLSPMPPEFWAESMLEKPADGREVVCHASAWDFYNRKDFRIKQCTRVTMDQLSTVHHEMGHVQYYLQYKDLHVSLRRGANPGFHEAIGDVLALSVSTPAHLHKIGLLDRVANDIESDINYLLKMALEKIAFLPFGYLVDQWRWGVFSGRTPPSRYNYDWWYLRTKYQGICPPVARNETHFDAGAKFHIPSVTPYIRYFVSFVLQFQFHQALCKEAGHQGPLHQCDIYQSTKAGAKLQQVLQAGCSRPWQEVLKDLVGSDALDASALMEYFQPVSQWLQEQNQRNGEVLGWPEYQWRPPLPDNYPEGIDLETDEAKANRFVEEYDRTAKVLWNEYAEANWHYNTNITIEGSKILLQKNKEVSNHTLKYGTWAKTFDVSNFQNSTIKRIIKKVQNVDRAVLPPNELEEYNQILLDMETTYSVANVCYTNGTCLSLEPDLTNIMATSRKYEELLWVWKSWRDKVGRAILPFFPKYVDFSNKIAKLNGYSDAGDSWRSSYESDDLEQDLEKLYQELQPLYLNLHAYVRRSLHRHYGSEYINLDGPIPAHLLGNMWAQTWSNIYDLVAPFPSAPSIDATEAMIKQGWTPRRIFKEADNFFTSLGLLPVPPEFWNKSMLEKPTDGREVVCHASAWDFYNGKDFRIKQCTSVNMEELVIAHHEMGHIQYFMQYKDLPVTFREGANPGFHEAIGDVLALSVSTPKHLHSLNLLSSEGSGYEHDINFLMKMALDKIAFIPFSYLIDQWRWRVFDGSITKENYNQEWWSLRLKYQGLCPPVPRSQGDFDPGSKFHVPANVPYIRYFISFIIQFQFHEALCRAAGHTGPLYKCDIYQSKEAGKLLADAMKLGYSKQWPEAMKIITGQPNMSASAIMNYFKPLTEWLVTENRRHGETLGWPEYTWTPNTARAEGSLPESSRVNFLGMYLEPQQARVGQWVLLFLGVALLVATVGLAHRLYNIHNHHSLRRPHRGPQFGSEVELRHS

SMILES | IC50 [1] [nM] | Time [2] [min] | Time (Rattus norvegicus [3]) [h] | half-life (chymotrypsin) [h] | half-life (trypsin) [min] | half-life [5] [h] | half-life [6] [h] | Time [7] [h] | Inhibition over time (Rattus norvegicus [8]) [%] | Inhibition over time (Rattus norvegicus [9]) [%] | Inhibition over time (Rattus norvegicus [10]) [%] | Inhibition over time (Rattus norvegicus [11]) [%] | Inhibition over time (Rattus norvegicus [13]) [%] | Inhibition over time (Rattus norvegicus [14]) [%] | Inhibition over time (Rattus norvegicus [15]) [%] | Inhibition over time (Rattus norvegicus [16]) [%] | Inhibition over time (Rattus norvegicus [18]) [%] | Inhibition over time (Rattus norvegicus [19]) [%] | Inhibition over time (Rattus norvegicus [20]) [%] | Inhibition over time (Rattus norvegicus [21]) [%] | further results
NCCCCC(NC(=O)C1CCC1)C(=O)NC(Cc1ccccc1)C(=O)CCC(=O)N1CCCC1C(=O)O (stereo not given) | 6 |  |  |  |  |  |  |  |  |  |  |  |  |  |  |  |  |  |  |  | 
C[C@H](NC(=O)[C@H](Cc1ccccc1)NC(=O)[C@H](CCCCN)NC(=O)C1CCC1)C(=O)N1CCC[C@H]1C(=O)O (Cyclobutanecarbonyl-KFAP-OH) | 40 |  |  |  |  |  |  |  |  |  |  |  |  |  |  |  |  |  |  |  | 
NCCCC[C@H](NC(=O)[C@@H]1CCCN1C(=O)CNC(=O)[C@@H]1CCCN1C(=O)[C@H](Cc1ccc(O)cc1)NC(=O)C1CCC1)C(=O)N[C@@H](Cc1ccccc1)C(=O)NCC(=O)N1CCC[C@H]1C(=O)O (Cyclobutanecarbonyl-YPGPKFGP-OH) | 340 | 20 | 0.667 | 22 | < 5 | 0.333 | > 1 | 24 |  |  |  |  |  |  |  |  |  |  |  |  | Time (Rattus norvegicus [4]): 5 h
NCCCC[C@H](NC(=O)[C@@H]1CCCN1C(=O)CCC(=O)[C@@H]1CCCN1C(=O)[C@H](Cc1ccc(O)cc1)NC(=O)C1CCC1)C(=O)N[C@@H](Cc1ccccc1)C(=O)CCC(=O)N1CCC[C@H]1C(=O)O (Cyclobutanecarbonyl-Y[X1]PK[X2]P-OH) | 3.4 | 60 | 5 | 22 | 5 | 1 |  | 20 | 14.5 | 39.5 | 7.8 | 23.5 | 24.3 | 0 | 0 | 0 | 79.5 | 31.5 | 17.3 | 45 | Inhibition over time (Rattus norvegicus [12]): 0%; Inhibition over time (Rattus norvegicus [17]): 0%; Inhibition over time (Rattus norvegicus [22]): 15.3%; Inhibition over time (Rattus norvegicus [23]): 12.5%
CCCC[C@H](NC(=O)[C@@H]1CCCN1C(=O)CCC(=O)[C@@H]1CCCN1C(=O)[C@H](Cc1ccc(O)cc1)NC(=O)C1CCC1)C(=O)N[C@@H](Cc1ccccc1)C(=O)CCC(=O)N1CCC[C@H]1C(=O)O (Cyclobutanecarbonyl-Y[X1]P[Nle][X2]P-OH) | 8 |  | 23 |  |  | 7 | 5 |  | 14.5 | 64.3 | 0 | 27.5 | 26.3 | 24.3 | 22.4 | 25.6 | 88.5 | 37 | 30.8 | 59.8 | half-life (pepsin): 3 h; Time [24]: 24 h; Time [25]: 24 h; Inhibition over time (Rattus norvegicus [26]): 0%
C[C@H](NC(=O)[C@H](Cc1ccccc1)NC(=O)[C@H](CCCCN)NC(=O)[C@@H]1NCCC1=O)C(=O)N1CCC[C@H]1C(=O)O (H-[X3]KFAP-OH) |  |  |  |  |  |  |  |  |  |  |  |  |  |  |  |  |  |  |  |  | IC50 [27]: 87.3 nM
